Compounds with a hit are over-represented: about 2.3% of the library has one in this group of screens.
TRPC6 inh – mouse TRPC6 channel inhibition; HEK293-TRPC6, membrane potential dye, ACh-evoked depolarization; stronger effect = lower value; B-score at 10 µM; hit rate 1.1% among 310,000; AID 2553;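 active = B-score under library mean minus 3 SD, initial fluorescence not abnormally high, positive integrated signal ratio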;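 also: B-score derived from integrated fluorescence ratio over the kinetic read; more negative B-score means stronger inhibition of depolarization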
Target sequence (Q61143 whole entry, looked up): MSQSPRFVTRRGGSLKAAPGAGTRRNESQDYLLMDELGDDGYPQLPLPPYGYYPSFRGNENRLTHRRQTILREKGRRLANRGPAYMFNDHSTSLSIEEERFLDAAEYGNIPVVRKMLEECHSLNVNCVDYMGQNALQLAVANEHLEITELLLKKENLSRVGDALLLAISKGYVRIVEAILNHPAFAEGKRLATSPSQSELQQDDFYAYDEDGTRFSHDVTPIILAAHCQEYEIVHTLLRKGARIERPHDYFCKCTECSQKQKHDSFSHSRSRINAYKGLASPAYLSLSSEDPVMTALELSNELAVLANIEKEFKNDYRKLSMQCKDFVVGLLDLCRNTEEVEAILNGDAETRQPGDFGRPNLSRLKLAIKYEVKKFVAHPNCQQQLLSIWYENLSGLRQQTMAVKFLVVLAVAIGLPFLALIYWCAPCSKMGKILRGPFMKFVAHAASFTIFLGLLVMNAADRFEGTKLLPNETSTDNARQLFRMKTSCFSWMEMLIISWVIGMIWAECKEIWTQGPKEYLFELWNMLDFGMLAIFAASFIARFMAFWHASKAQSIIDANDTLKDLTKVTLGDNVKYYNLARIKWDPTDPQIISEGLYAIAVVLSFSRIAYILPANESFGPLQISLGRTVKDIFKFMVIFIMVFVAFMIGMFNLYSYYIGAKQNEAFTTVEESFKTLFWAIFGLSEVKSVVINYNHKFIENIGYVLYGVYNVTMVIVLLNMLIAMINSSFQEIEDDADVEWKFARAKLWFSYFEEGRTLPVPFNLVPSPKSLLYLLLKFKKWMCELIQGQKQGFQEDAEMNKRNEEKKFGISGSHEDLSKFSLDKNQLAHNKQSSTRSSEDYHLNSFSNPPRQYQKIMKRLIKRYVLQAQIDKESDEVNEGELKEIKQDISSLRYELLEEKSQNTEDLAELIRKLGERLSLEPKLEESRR
TRPC4 inh – inhibitors of mouse TRPC4 channel | Q9QUQ5 | HEK293 TRPC4beta/mu-opioid, DAMGO-evoked Fluo4 calcium flux; stronger effect = lower value | B-score at 10 µM | hit rate 0.39% among 300,000;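 active = B-score over 3 SD under the library average, no early fluorescence shift, positive overall ratio signal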
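Assay system: HEK293 cells with stable TRPC4beta plus mu-opioid receptor expression. Dosing: single dose. Measured by: Fluo4 Ca2+ flux fluorescence. Also added: DAMGO in two steps, submaximal then maximal. Read-out: B score from integrated Fluo4 fluorescence ratio.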
TRPC6 activator – activates the mouse TRPC6 cation channel. hit rate 0.13% among 310,000. AID 2550. B-score at 10 µM. HEK293-TRPC6 membrane potential dye fluorescence; stronger effect = higher value. Q61143;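 active = B-score of the integrated fluorescence ratio above library mean plus 3 SD, and starting fluorescence ratio within library mean plus 5 SD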;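 also: higher score means more depolarization so channel activation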
TRPC4 potent – allosterically enhances the mouse TRPC4 cation channel; HEK293 TRPC4beta/mu-opioid, DAMGO EC20, Fluo-4 Ca2+ flux; stronger effect = higher value; AID 2227; B-score at 10 µM; hit rate 0.42% among 310,000; Q9QUQ5;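 active = B-score of calcium response area above 5 SD of library B-scores, with initial fluorescence ratio within 5 SD of library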;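 also: B-score of integrated fluorescence ratio over time as area under calcium response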
TRPC4 agonist – opens the mouse TRPC4 cation channel. HEK293 TRPC4beta/mu-opioid, Fluo4 calcium fluorescence; stronger effect = higher value. B-score at 10 µM. hit rate 0.49% among 310,000. AID 2237;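 active = B-score above 5 SD of library B-scores, and initial fluorescence ratio not above library mean plus 5 SD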;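 also: positive B-score marks a calcium rise read as TRPC4 activation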
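System – HEK293 cells stably co-expressing mouse TRPC4beta and mu-opioid receptor · Signal – Fluo4 calcium-sensitive dye fluorescence, kinetic, 1 Hz baseline · Benchmarks – buffer (low) and maximal DAMGO (high) · Read-out – B score of integrated fluorescence ratio per well · Incubation – dye loading 45 min room temperature, 110 s kinetic read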
TRPC4 sel inh 2 – second selectivity test of TRPC6 inhibitors: effect on mouse TRPC4. shares compounds with TRPC6 inh. HEK293 TRPC4/MOR, membrane potential dye fluorescence; channel activated by saturating DAMGO dose. inhibition, % at 10 µM. hit rate 42% among 920;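 active = compounds whose fluorescence signal differed from control wells by over 3 SD, either direction, in both duplicate plates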
TRPC4 spec – selectivity of TRPC6 inhibitors: effect on mouse TRPC4; shares compounds with TRPC6 inh; HEK293 TRPC4/mu-opioid, membrane potential fluorescence; activity change, negative = inhibition, % at 10 µM; hit rate 61% among 920; AID 2777;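 active = rise or fall in signal beyond 3 SD of buffer-only wells in both replicate plates, either sign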;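 also: integrated kinetic ratio of fluorescence range over baseline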
HEK293 MPD ctr 2-1 – second counter-screen for TRPC6 inhibitors: parental HEK293 cells | shares compounds with TRPC6 inh | parental HEK293 membrane potential dye fluorescence; maximal acetylcholine challenge after compound addition | signal change vs control, % at 10 µM | hit rate 31% among 920 | AID 2779;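 active = membrane potential signal moving either way by over 3 SD of the maximum-effect control, in both duplicate plates, meaning non-specific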
HEK293 MPD ctr-1 – counter-screen for TRPC6 inhibitors: effect in parental HEK293 cells; shares compounds with TRPC6 inh; membrane potential signal change, % at 10 µM; AID 2780; hit rate 60% among 920; parental HEK293 membrane potential dye fluorescence;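 active = membrane potential signal shifting up or down by more than 3 SD of buffer-only wells, on both duplicate plates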
HEK293 MPD ctr-2 – checks TRPC6 modulator effects in parental HEK293 cells; shares compounds with TRPC6 inh; membrane potential dye fluorescence; membrane potential signal change, % at 10 µM; hit rate 51% among 2,400; AID 488924;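 active = membrane potential signal moves up or down beyond 5 SD from buffer-only wells, on both duplicate plates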
HEK293 MPD ctr 2-2 – second counter-screen for TRPC6 modulators: effect in parental HEK293 cells; shares compounds with TRPC6 inh; membrane potential dye fluorescence; after compound, maximal acetylcholine stimulation; inhibition, % at 10 µM; hit rate 14% among 2,400; AID 488926;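 active = membrane potential signal drops by more than 5 SD from the mean control signal, in both duplicate plates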;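 also: plate controls were acetylcholine ECmax control wells for no effect and buffer only wells for full effect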
TRPC4 ctr mod – selectivity of TRPC6 modulators against mouse TRPC4; shares compounds with TRPC6 inh; HEK293 TRPC4/mu-opioid, membrane potential fluorescence; percent change from control (negative = decrease, positive = increase), % at 10 µM; hit rate 69% among 2,400;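 active = membrane potential signal moved up or down beyond 5 SD of buffer control wells, in both duplicate plates, actives on both sides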;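 also: plate controls were assay buffer wells for no effect and DAMGO maximal-effect wells for full effect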
TRPC4 ctr inh 2 – second check of whether TRPC6 modulators also affect mouse TRPC4; shares compounds with TRPC6 inh; HEK293 TRPC4/mu-opioid, membrane potential dye fluorescence; stimulated with maximal-effect DAMGO; inhibition, % at 10 µM; hit rate 55% among 2,400;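 active = drop in membrane potential signal beyond 5 SD of the control wells in both duplicate plates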;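 also: TRPC4 counter screen for TRPC6 hits run under conditions tuned for TRPC6 not TRPC4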
TRPC6 inh conf – mouse TRPC6 inhibitor confirmation. shares compounds with TRPC6 inh. inhibition, % at 10 µM. HEK293-TRPC6, membrane potential dye, ACh-evoked depolarization. AID 488960. hit rate 43% among 3,300;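 active = fluorescence ratio falls more than 5 SD below the full-stimulation control mean, in both duplicate runs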;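 also: integrated fluorescence ratio of peak minus minimum over baseline after agonist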
TRPC6 act conf – mouse TRPC6 activator confirmation | shares compounds with TRPC6 inh | HEK293-TRPC6 membrane potential dye fluorescence, FDSS | activation, % at 10 µM | hit rate 11% among 2,800;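 active = ratio signal rise beyond 5 SD above unstimulated control wells' mean, seen in both duplicate runs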;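 also: plate controls were buffer EC0 wells for no effect and acetylcholine ECmax response for full effect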
* hit, by the source's call; i = inactive; . = no result shown; + = active, no number.

SMILES	TRPC6 inh	TRPC4 inh	TRPC6 activator	TRPC4 potent	TRPC4 agonist	HEK293 MPD ctr-2	HEK293 MPD ctr 2-2	TRPC4 ctr mod	TRPC4 ctr inh 2	TRPC6 inh conf	TRPC6 act conf	others
COc1ccc(Cl)cc1NC(=O)CNC(c1ccccc1)c1ccccc1	i	i	i	i	i	.	.	.	.	.	.
CCCCN(C)CCCNC(=O)CS(=O)Cc1nc(-c2ccc(OC)c(OC)c2)oc1C (stereo unspecified)	i	i	i	i	i	.	.	.	.	.	.
NC(=O)[C@@H]1CCOc2c(I)cc([N+](=O)[O-])cc2C(=O)N[C@@H](CO)C(=O)NCC(=O)N1	i	i	i	i	i	.	.	.	.	.	.
O=C(c1cccs1)c1no[n+]([O-])c1C(=O)c1cccs1	i	i	i	i	54*	.	.	.	.	.	.
Cc1nc2cc(NC(=O)N3CCCC3)ccc2n1C	i	i	i	i	i	.	.	.	.	.	.
NCCCCCc1nnc(SCc2ccc(Cl)c(Cl)c2)o1	-6.2*	i	i	i	i	i	i	i	66%*	60%*	i
CN(CC(=O)Nc1cccc(F)c1)C(=O)c1cc([N+](=O)[O-])ccc1N1CCOCC1	i	i	i	i	i	.	.	.	.	.	.
CC1(C)c2[nH]c3ccccc3c2C[C@H]2C(=O)N(Cc3ccc(F)cc3)C(=O)N21	-5.5*	i	i	i	i	i	i	-9.0%*	i	i	i
COc1ccc(NC(=O)CN(C)CC(=O)Nc2ccc3c(c2)CCC3)cc1	i	i	i	i	i	.	.	.	.	.	.
COc1ccc(N2CCN(Cc3nc(-c4ccccc4)no3)CC2)cc1	i	i	i	i	i	.	.	.	.	.	.
COC(=O)c1cc(C(=O)c2cc(F)ccc2O)cn2c(=O)c3c(C)c(C)sc3nc12	-5.4*	i	i	i	i	i	i	i	44%*	i	i
COc1cccc(OC)c1C(=O)NCCc1ccccc1	i	i	i	i	i	.	.	.	.	.	.
c1ccc(-c2nc(N3CCCCCC3)c3ccccc3n2)nc1	-9.7*	i	i	i	i	-202%*	70%*	-30%*	73%*	62%*	i
Cc1cc(N=Nc2ccccc2)c(NCC(O)C(O)C(O)CO)cc1C (stereo unspecified)	-8.1*	i	i	i	i	.	.	.	.	80%*	i	TRPC4 sel inh 2=32%*;TRPC4 spec=-30%*;HEK293 MPD ctr 2-1=i;HEK293 MPD ctr-1=-542%*
CCCCc1ccc(-c2csc(/C(C#N)=C\c3ccc(C)o3)n2)cc1	-8.4*	i	i	i	i	.	.	.	.	i	.	TRPC4 sel inh 2=i;TRPC4 spec=i;HEK293 MPD ctr 2-1=i;HEK293 MPD ctr-1=i
N=c1c2c(n(Cc3ccc(F)cc3)c3c1CCC3)CCC2	-5.8*	i	i	i	i	-192%*	i	-32%*	62%*	i	i
Cc1cccn2c(=O)c3cc(C(=O)NCCN4CCOCC4)c(=N)n(Cc4ccc(F)cc4)c3nc12	-5.6*	i	i	i	i	i	94%*	i	i	i	i
COc1ccccc1CN1CCN(C(CC(C)C)c2nnnn2Cc2cccs2)CC1 (stereo unspecified)	-7.2*	i	i	i	i	.	.	.	.	i	.	TRPC4 sel inh 2=9.5%*;TRPC4 spec=47%*;HEK293 MPD ctr 2-1=231%*;HEK293 MPD ctr-1=18%*
NS(=O)(=O)c1ccc(NC(=S)N2CCC(Cc3ccccc3)CC2)cc1	i	i	i	i	i	.	.	.	.	.	.
CC(=O)c1cccc(NC(=O)C(C)OC(=O)CCCN=C2NS(=O)(=O)c3ccccc32)c1 (stereo unspecified)	i	i	i	i	i	.	.	.	.	.	.
COc1cc(C)ccc1NC(=O)c1ccc(S(=O)(=O)N2CCOCC2)cc1	-6.1*	i	i	i	i	i	i	i	i	i	i
O=c1c2ccccc2oc2ccc(NCCCn3ccnc3)cc12	i	i	i	i	i	.	.	.	.	.	.
O=C1/C(=C\c2ccc(C(F)(F)F)cc2)CSc2sccc21	-5*	i	i	i	i	i	i	8.5%*	i	i	i
CCOc1ccc2c(c1)-c1c(ssc1=S)C(C)(C)N2	-5.3*	i	i	i	i	i	i	-22%*	64%*	i	i
CNC(=S)N/N=C/c1cn(Cc2c(F)cccc2Cl)c2ccccc12	-5.3*	i	i	i	i	i	i	i	i	i	.
CC1=Nc2ccccc2/C1=C/c1sc(=S)n(-c2cccc(C(=O)O)c2)c1O	i	i	56*	11*	44*	+	i	212%*	i	i	314%*
CC/C(=N\NC(=O)c1nnn(-c2nonc2N)c1-c1cccs1)c1ccccc1	i	i	i	i	i	.	.	.	.	.	.
CCNC(=O)c1cc2c(=O)n3cccc(C)c3nc2n(Cc2ccc(C)cc2)c1=N	-6.1*	i	i	i	i	-146%*	i	-28%*	40%*	i	i

Screens as filed in PubChem.
